According to ChEMBL document CHEMBL4414603, “Extracellular vs Intracellular Delivery of CO: Does It Matter for a Stable, Diffusible Gasotransmitter?” (J Med Chem, 2019):
One block for each molecule: values may come before it. The source made the active and inactive calls. The calls are words filed in the database; no cut-off is given here.

Legend:
[1] = tested on: RAW264.7; test: Dark toxicity against mouse RAW264.7 cells assessed as reduction in cell viability up to 100 uM after 24 hrs by MTT assay; format: cell-based; details: raw264.7, 24 h
Summary of the method: (§1)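 RAW 264.7 cells (within 5 passages, phenol-red-free DMEM-F12K, 10% FBS) seeded at 1.0×10^4/well for 24 h, then dosed 0.08–100 μM (≤0.4% DMSO). Light arm: blue LED array (66,351 lx) 1 h, then 23 h more; dark arm kept unlit. MTT 4 h, formazan in DMSO, A560 minus A750, normalised to vehicle; 3 biological × 3 technical replicates, mean ± SEM.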

[2] = Solubility of the compound in DMSO at < 50 mM; format: physicochemical
[3] = Solubility of the compound in water at < 50 mM; format: physicochemical; details: buffer
[4] = Solubility of the compound in PBS buffer at < 50 mM; format: physicochemical
[5] = Solubility of the compound in FBS supplemented DMEM-F12 medium at < 50 mM; format: physicochemical
[6] = Stability of the compound in DMSO incubated for >= 1 month under dark condition; format: physicochemical
[7] = Stability of the compound in water incubated for >= 1 month under dark condition; format: physicochemical; details: buffer
[8] = Stability of the compound in PBS buffer incubated for >= 1 month under dark condition; format: physicochemical
[9] = Stability of the compound in FBS supplemented DMEM-F12 medium incubated for >= 1 month under dark condition
[10] = target: T1, Albumin (Bos taurus, UniProt P02769); test: Binding affinity to bovine serum albumin at pH 7.4 TRIS buffer by fluorescence based Stern-Volmer plot analysis; format: ADME; details: cattle, isolated protein
T1 sequence (P02769 whole entry): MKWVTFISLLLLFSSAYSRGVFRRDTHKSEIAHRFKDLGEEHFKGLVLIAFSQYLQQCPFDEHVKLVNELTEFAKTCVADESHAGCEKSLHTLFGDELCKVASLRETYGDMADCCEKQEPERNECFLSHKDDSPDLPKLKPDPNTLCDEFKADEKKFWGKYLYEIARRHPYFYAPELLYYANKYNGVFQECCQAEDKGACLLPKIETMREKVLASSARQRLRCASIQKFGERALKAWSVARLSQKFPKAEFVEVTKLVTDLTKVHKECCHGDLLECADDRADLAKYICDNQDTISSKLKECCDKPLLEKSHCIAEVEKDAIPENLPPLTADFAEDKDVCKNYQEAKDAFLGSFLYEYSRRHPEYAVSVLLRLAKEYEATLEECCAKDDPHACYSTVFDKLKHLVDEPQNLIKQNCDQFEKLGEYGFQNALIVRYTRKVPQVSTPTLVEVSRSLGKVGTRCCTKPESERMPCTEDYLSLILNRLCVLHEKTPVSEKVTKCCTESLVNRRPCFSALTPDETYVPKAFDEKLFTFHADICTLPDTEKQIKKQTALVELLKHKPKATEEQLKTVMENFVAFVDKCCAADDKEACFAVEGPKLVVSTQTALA
Summary of the method: (§2)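 Tryptophan fluorescence quench of BSA (1.4 μM) in TRIS buffer pH 7.4 at 295 K, excitation 282 nm, titrated with compound at 0–22.4 μM; data fitted by Stern-Volmer and modified Stern-Volmer plots.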

[11] = Drug metabolism in DMSO assessed as sodium 7-(benzoyloxy)-6-carboxynaphthalene-1-sulfonate metabolite formation at […] after 24 hrs illuminated with visible light by 1H-NMR analysis
Summary of the method: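 Roughly 0.05 mmol compound in 5.0 mL DMSO, under air, irradiated in a photoreactor with 419 nm lamps (2,450 lx) until the lowest-energy absorption band disappeared (~24 h); photoproduct then characterised.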

[12] = Drug uptake in mouse RAW264.7 cells assessed as intracellular accumulation at 50 uM after 4 hrs by Hoechst 33342 staining based fluorescence inverted microscopic method; format: ADME, cell-based; details: raw264.7, 4 h
Summary of the method: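 RAW 264.7 cells seeded at 1.0×10^4 cells/[…] in chamber slides, adhered 24 h, exposed to 50 μM compound (from 25 mM DMSO stock; 0.4% DMSO final) 4 h with minimal light; Hoechst 33342 15 min, three PBS washes; imaged at 20x, blue channel ex 310–390/em 420–470 nm.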

[13] = Drug uptake in mouse RAW264.7 cells assessed as extracellular accumulation at 50 uM incubated for 4 hrs under dark condition followed by compound washout by Hoechst 33342 staining based fluorescence inverted microscopic method; format: ADME, cell-based; details: raw264.7, 4 h
Summary of the method: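 After 4 h dark incubation of RAW 264.7 cells with 50 μM compound, cells washed with medium containing 10% FBS; pooled washes read by fluorescence (ex 410 nm, slit 3.0 nm) against a 50 μM standard.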

[14] = Drug metabolism in mouse RAW264.7 cells assessed as CO release at 50 uM incubated 4 hrs prior to compound washout followed by 1-Ac addition for 30 mins and subsequent 460 nm LED light illumination for 1 hr by Hoechst 33342 dye based fluorescence assay; format: ADME, cell-based; details: raw264.7, 4 h
Summary of the method: (§3)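 RAW 264.7 cells on chamber slides given 50 μM compound 4 h, then washed 3x with plain medium or left unwashed; Nile red CO sensor 1-Ac 5 μM final (0.2% DMSO) 30 min; blue LED (66,351 lx, 2 cm) 1 h at 37 °C, then 1 h dark at 37 °C; Hoechst 33342 stain; red channel ex 550–600/em 598–660 nm.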

[15] = Drug metabolism in mouse RAW264.7 cells assessed as CO release at 50 uM preincubated 4 hrs followed by 1-Ac addition for 30 mins and subsequent 460 nm LED light illumination for 1 hr by Hoechst 33342 dye based fluorescence assay; format: ADME, cell-based; details: raw264.7, 50 µM; summary of the method: as §3
[16] = tested on: RAW264.7; test: Cytotoxicity against mouse RAW264.7 cells assessed as reduction in cell viability up to 100 uM incubated for 1 hr under 460 nm LED light illumination and measured after 23 hrs by MTT assay; format: cell-based; details: raw264.7, 1 h; summary of the method: as §1
[17] = tested on: RAW264.7; test: Antiinflammatory activity in mouse RAW264.7 cells assessed as reduction in LPS-induced TNF-alpha level up to 1 uM incubated for 4 hrs prior to 460 nm LED light illumination for 1 hr followed by 6 hrs incubation under dark condition and subsequent LPS-stimulation and measured after 1 hr by ELISA; format: functional, cell-based
Summary of the method: (§4)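 RAW 264.7 cells seeded at 1.0×10^4/well, 24 h; compound 0.04–50 μM (0.4% DMSO vehicle) for 4 h without light; one plate then given blue LED (66,351 lx) 1 h at 37 °C. Both plates held 6 h dark at 37 °C, then E. coli O127:B8 LPS 1 μg/mL final for 1 h; supernatant TNF-α by mouse ELISA; 3 experiments, 2 technical replicates, mean ± SEM.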

[18] = tested on: RAW264.7; test: Antiinflammatory activity in mouse RAW264.7 cells assessed as reduction in LPS-induced TNF-alpha expression at up to 50 uM preincubated for 4 hrs followed by 6 hrs incubation under dark condition and subsequent LPS-stimulation and measured after 1 hr by ELISA; format: functional, cell-based; summary of the method: as §4
[19] = Absorption property of the compound in DMSO assessed as minimum absorption wavelength at 100 uM; format: physicochemical
[20] = Emission property of the compound in DMSO assessed as excited state emission wavelength at 100 uM; format: physicochemical
[21] = Emission property of the compound in DMSO assessed as tautomeric state emission wavelength at 100 uM; format: physicochemical
[22] = Absorption property of the compound in pH 7.4 PBS buffer assessed as absorption wavelength at 100 uM; format: physicochemical; details: pH 7.4, 100 µM
[23] = Absorption property of the compound in water assessed as absorption wavelength at 100 uM; format: physicochemical; details: buffer
[24] = Absorption property of the compound in 10% FBS supplemented DMEM-F12 medium assessed as absorption wavelength at 100 uM; format: physicochemical
[25] = Emission property of the compound in pH 7.4 PBS buffer assessed as excited state emission wavelength at 100 uM; format: physicochemical; details: pH 7.4, 100 µM
[26] = Emission property of the compound in water assessed as emission wavelength at 100 uM; format: physicochemical; details: buffer
Summary of the method: (§5)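 Emission spectra recorded at 0.1 mM in water, 10 mM PBS pH 7.4, or DMEM/F12K with 10% FBS; excitation 410 nm or 467 nm, slit width 3.0 nm.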

[27] = Emission property of the compound in 10% FBS supplemented DMEM-F12 medium assessed as emission wavelength at 100 uM; format: physicochemical; summary of the method: as §5
[28] = target: T1, Albumin; test: Binding affinity to bovine serum albumin at pH 7.4 TRIS buffer at 1:1 ratio of compound to protein by fluorescence based assay; format: ADME; details: cattle, isolated protein; summary of the method: as §2
[29] = Emission property of the compound in 10% FBS supplemented DMEM-F12 medium assessed as excitation wavelength; format: physicochemical
[30] = Drug metabolism in DMSO assessed as CO release at 0.05 mmol incubated for 24 hrs under 419 nm light illumination
[31] = Drug metabolism in DMSO assessed as sodium 7-(benzoyloxy)-6-carboxynaphthalene-1-sulfonate metabolite formation at 0.05 mmol incubated for 24 hrs under 419 nm light illumination by HSQC analysis
[32] = Drug metabolism in DMSO assessed as sodium 7-(benzoyloxy)-6-carboxynaphthalene-1-sulfonate metabolite formation at 0.05 mmol incubated for 24 hrs under 419 nm light illumination by HMBC analysis
[33] = Drug metabolism in DMSO assessed as sodium 7-(benzoyloxy)-6-carboxynaphthalene-1-sulfonate metabolite formation at 0.05 mmol incubated for 24 hrs under 419 nm light illumination by FTIR analysis
[34] = Drug metabolism in DMSO assessed as sodium 7-(benzoyloxy)-6-carboxynaphthalene-1-sulfonate metabolite formation at 0.05 mmol incubated for 24 hrs under 419 nm light illumination by 13C-NMR analysis
[35] = Drug metabolism in DMSO assessed as sodium 7-(benzoyloxy)-6-carboxynaphthalene-1-sulfonate metabolite formation at 0.05 mmol incubated for 24 hrs under 419 nm light illumination by 2D-COSY analysis
[36] = Drug metabolism in DMSO assessed as sodium 7-(benzoyloxy)-6-carboxynaphthalene-1-sulfonate metabolite formation at 0.05 mmol incubated for 24 hrs under 419 nm light illumination by ESI/APCI-MS analysis
[37] = tested on: RAW264.7; test: Cytotoxicity against mouse RAW264.7 cells assessed as reduction in cell viability incubated for 1 hr under 460 nm LED light illumination and measured after 23 hrs by MTT assay; format: cell-based; details: for Activity: mouse, raw264.7; summary of the method: as §1
[38] = Absorption property of the compound in DMSO assessed as reduction in absorption wavelength at 0.05 mmol incubated for 14 hrs under 419 nm light illumination; format: physicochemical

solubility [2]: Soluble
solubility [3]: Soluble
solubility [4]: Soluble
solubility [5]: Soluble
Stability [6]: Stable
Stability [7]: Stable
Stability [8]: Stable
Ka [10]: 4.1 ×10⁵ /M
Drug uptake [12]: Not Active
Drug uptake [13]: Not Active
Drug metabolism [14]: Metabolite_Detected
Drug metabolism [15]: Metabolite_Detected
Activity [19]: 410 nm
Activity [20]: 480 nm
Activity [21]: 610 nm
Activity [22]: 450 to 500 nm
Activity [23]: 450 to 500 nm
Activity [24]: 450 to 500 nm
Activity [25]: 410 nm
Activity [26]: 560 nm
Activity [27]: 600 nm
Activity [28]: Active
Activity [29]: 467 nm
SMILES: O=c1c(O)c(-c2ccccc2)oc2cc3c(S(=O)(=O)[O-])cccc3cc12.[Na+]
Activity [1]: Non-Toxic
Stability [9]: Stable
Drug metabolism [11]: Metabolite detected
Activity [16]: Non-Toxic
Activity [17]: Active
Activity [18]: Active
Drug metabolism [30]: Metabolite detected
Drug metabolism [31]: Metabolite detected
Drug metabolism [32]: Metabolite detected
Drug metabolism [33]: Metabolite detected
Drug metabolism [34]: Metabolite detected
Drug metabolism [35]: Metabolite detected
Drug metabolism [36]: Metabolite detected

SMILES: O=C(Oc1cc2ccccc2cc1C(=O)O)c1ccccc1
Activity [37]: Non-Toxic

Ka [10]: 3.2 ×10³ /M
Drug uptake [12]: Active
Drug metabolism [14]: Metabolite_Detected
Activity [28]: Active
Activity [38]: Active
SMILES: O=c1c(O)c(-c2ccccc2)oc2cc3ccccc3cc12
Activity [1]: Non-Toxic
IC50 ([37]; Mus musculus, RAW264.7): 22.4 µM
Activity [17]: Active
Activity [18]: Active
Drug metabolism [30]: Metabolite detected

SMILES: O=C(Oc1cc2c(S(=O)(=O)O)cccc2cc1C(=O)O)c1ccccc1
Activity [37]: Non-Toxic
